Compound activity (PubChem)
INS promoter act: TRM-6 insulin promoter activation | TRM-6 cells, insulin promoter eGFP reporter, imaging; plate-scaled: unstimulated 0, stimulated control 100 | activation, % at 2 µM | 130,000 compounds, 0.81% hits;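 active means activation at 2 µM above a set limit, confirmed on inspection of the cell images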;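 further: share of cells whose green reporter signal exceeds an intensity cutoff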
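Test system: human fetal islet-derived TRM-6 cells with tamoxifen-inducible insulin promoter–eGFP reporter. Compound dosing: 2 µM final, single concentration. Incubation: tamoxifen pre-incubation 15 h overnight, then compound exposure 48 h at 37 °C. Signal: fixed-cell fluorescence microscopy, eGFP plus Hoechst.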
Each line names hits and unclear results; the compound was inactive in the other large screens. The sample as a whole holds a higher share of hits than the screen did.

N#C/C(=C/c1cc[nH]c1)C(N)=S	none
FC(F)(F)COc1nc(OCC(F)(F)F)nc(N2CCN(c3ccccc3)CC2)n1	none
COc1ccc(C(=O)Nc2ccc(N3CCOCC3)cc2)cc1S(=O)(=O)NC1CCCC1	none
O=C(NCCCn1ccnc1)C(=O)NCc1ccccc1	none
COc1ccc(-n2c(Cc3cc(=O)[nH]c(=O)[nH]3)nnc2SCC(=O)Nc2cc(C(F)(F)F)ccc2Cl)cc1	INS promoter act 255
COc1ccc(C)cc1NC(=O)C(NC(=O)c1cc(OC)c(OC)c(OC)c1)C(C)C (stereo not drawn)	INS promoter act 433.3
CCC(C)(C)NC(=O)CN(C(=O)c1snc(C(N)=O)c1N)c1ccc2c(c1)OCO2	none
COc1ccc(-c2nnn(Cc3ccccc3F)n2)cc1	INS promoter act 521.4
CCOC(=O)C1=C(C)Nc2ccccc2N=C1NC(=O)Cc1ccc(Br)cc1	INS promoter act 223
Cc1ccccc1CN1CCc2c(OCC(=O)N3CCCc4ccccc43)cccc2C1=O	INS promoter act 128.0
Cc1ccc(C(=O)N2CCN(C(=O)CN3CCOCC3)C2)cc1	none
COC(=O)C1=C(C)NC(=S)NC1c1ccc(-c2ccccc2C(=O)OC)o1 (stereo not drawn)	INS promoter act 429
Cc1c(Cl)cccc1-n1nnnc1-c1cccs1	none
CC(c1ccccc1)N1C(=O)c2ccc(C(=O)NCc3ccco3)cc2C1=O (stereo not drawn)	INS promoter act 440
CC(C)C(C(=O)NCC1CCCO1)N(Cc1ccco1)C(=O)CNS(=O)(=O)c1ccc(F)cc1 (stereo not drawn)	none
COCC(=O)N1CCN(c2cccc(Cl)c2)CC1	none
N#CC1=C(N)C(C#N)(C#N)[C@H](c2ccoc2)[C@H]2CN(Cc3ccccc3)CC=C12	INS promoter act 212
Cc1ccc(CNC(=O)COC(=O)CCCOc2ccc(Cl)cc2Cl)cc1	none
CCC(C)(C)NC(=O)C(c1ccc(C)cc1)N(Cc1ccco1)C(=O)CCC(=O)Nc1nccs1 (stereo not drawn)	none
CCOc1nc(NC(=O)NS(=O)(=O)Oc2cccc(Cl)c2)nc(-c2ccccc2)n1	none
Cc1ccc(NC(=S)NNC(=O)Cn2nc([N+](=O)[O-])cc2C)cc1	none
COc1ccc2c(c1)-c1ccccc1S(=O)(=O)N2C(C)=O	INS promoter act 184
COCCCN1CN(Cc2ccccc2)CNC1=S	none
Nc1[nH]ncc1-c1ccccc1	none
Cc1noc(C)c1COc1cccc(C(=O)N2CCc3ccccc32)c1	none
CCN(CC)CCOc1cccc(C(C)C)c1	none
COC(=O)c1cc(C(=O)Cc2ccccc2)c[nH]1	none
COc1cccc(-c2cc(C(F)(F)F)nc(N3CCN(c4ccccc4)CC3)n2)c1	none
Cc1cc(Cl)c(OCCCN2CCCCC2)c(Br)c1	none
COc1cc2[nH]ccc(=O)c2cc1OC	none
Cc1ccc(CSCC(=O)Nc2ccc3c(c2)OCO3)cc1	none
COc1ccc(C(=O)/C=C/Nc2cccc(O)c2)cc1	INS promoter act 80
COCCCn1c(CCC(=O)O)ccc1-c1cccs1	INS promoter act 86
COc1ccc(N(C(=O)Cn2nnc3ccccc32)C(C(=O)NC(C)(C)C)c2ccc(OC)c(O)c2)cc1 (stereo not drawn)	none
Cc1ncc(CSc2nnnn2-c2ccccc2)c(N)n1	none
Cc1ccc(S(=O)(=O)N2CCOCC2)cc1NC(=O)Cn1ccsc1=N	none
Cc1cc(C(=O)CCl)c(C)n1CCc1ccc(F)cc1	none
CCOc1ccccc1NC(=O)c1ccc(F)c(S(=O)(=O)N2CCC3(CC2)OCCO3)c1	none
Cn1nnnc1SCC(=O)c1cccs1	none
O=S(=O)(Nc1cc(C(F)(F)F)ccc1N1CCOCC1)c1ccc2ccccc2c1	INS promoter act 386
CCCCNC(=S)NNC(=O)C12CC3CC(CC(C3)C1)C2	INS promoter act 86.2
Cc1ccc(C(=O)Nc2cccc(C(=O)NCc3ccco3)c2)cc1	none
Cn1c(COc2ccccc2)nnc1SCc1nc2ccccc2[nH]1	none
Cc1cc(C)n2nc(-c3ccc(F)cc3)nc2n1	none
CCOC(=O)c1cc(C(C)(C)C)oc1CN	none
CN1[C@@H]2CC(OC(=O)[C@H](CO)c3ccccc3)C[C@H]1[C@@H]1O[C@@H]12 (stereo partly drawn)	none
CCOC(=O)c1c(C)oc2ccc(OC(=O)c3cccs3)cc12	none
O=S(=O)(CCc1nc2ccccc2s1)c1ccc2ccccc2c1	none
Cc1ccc(CNS(=O)(=O)NCc2cccs2)cc1	none
c1ccc(-c2cc(-c3ccccc3)n3ncnc3n2)cc1	none
CNC(=O)c1nnsc1S(=O)(=O)c1ccc(Cl)cc1	INS promoter act 754
CCN(CC)S(=O)(=O)c1ccc(N2CCCCC2)c(NC(=O)c2ccncc2)c1	none
O=c1c2ccccc2nc2n1C(CSCc1ccc(Cl)cc1Cl)CS2 (stereo not drawn)	none
COc1ccc(-c2cc(C(F)(F)F)c(C#N)c(SCC(=O)Nc3ccc(C)cc3)n2)cc1	none
COc1cc(CC(CC(=O)O)CC(C)OCc2ccccc2)cc(OC)c1 (stereo not drawn)	none
Cc1cc(C(C)(C)C)oc1C(=O)NCCCNC(=O)c1oc(C(C)(C)C)cc1C	none
N#Cc1cnn2c(N)c(-c3ccc(Cl)cc3)cnc12	none
OCCNc1c2ccccc2nc2c(F)c(F)c(F)c(F)c12	none
C/C=C/C(=O)N1c2ccccc2C(C)=CC1(C)C	none
Cc1cccc(NC(=S)N2CCC(N(C)CC3CCCO3)CC2)c1 (stereo not drawn)	none
O=c1c2ccccc2nc2sc3ccccc3n12	none
CCCCP(=O)(CCCC)Cc1ccccc1O	INS promoter act 610
CCCCNC(=O)c1ccc(CS(=O)(=O)Cc2ccccc2F)o1	none
CC1(C)Cc2c(sc(NC(=S)NC(=O)c3ccccc3)c2C(=O)O)CO1	none
O=[N+]([O-])c1ccc(Cl)c(/C=N/N2CCN(c3ccccc3)CC2)c1	none
CCOC(=O)C1=C(C)Nc2ccccc2N=C1NC(=O)Cc1ccc(Cl)c(Cl)c1	none
CC(=O)Nc1ccc(/C(C)=N/NS(=O)(=O)c2ccccc2)cc1	none
CC(c1ccccc1)N1CC(C(=O)N2CCN(c3ccc(F)cc3)CC2)CC1=O (stereo not drawn)	none
CCOC(=O)N1CCN=C1SCc1ccc(C(F)(F)F)cc1	none
Cc1cccc(N(C(=O)c2csnn2)C(C(=O)NC(C)(C)C)c2cccs2)c1 (stereo not drawn)	none
CC(C)[C@H](NC(=O)c1ccccc1)C(=O)OCC(=O)N1CCc2ccccc2C1	none
COc1ccc(/C=C2\NC(=S)N(CC3CCCO3)C2=O)c(OC)c1C (stereo not drawn)	none
COc1ccc(N(Cc2cc3cc(OC)ccc3[nH]c2=O)C(=O)c2cccnc2)cc1	none
Cn1c(C(=O)OC(C(=O)NCc2ccco2)c2ccncc2)cc2sccc21 (stereo not drawn)	INS promoter act 633.3
Clc1ccc2c(c1)CCc1cccnc1C2=C1CCNCC1	none
CCCCN(CCCC)S(=O)(=O)c1ccc(NC(=O)CN2CCOCC2)cc1	none
COc1ccc(NC(=O)CC2C(=O)N(C)C(=S)N2CCc2ccccc2)cc1 (stereo not drawn)	none
Cn1c(NCc2c(O)ccc3ccccc23)nc2ccccc21	none
COc1ccc(/C=C2/C(=O)N(c3nc4ccccc4s3)N=C2CSc2ccc(Cl)cc2)cc1	none
Nc1nc2nc(-c3ccc(OCc4ccccc4)cc3)cc(C(F)(F)F)n2n1	none
COc1ccccc1Nc1nnc(C)c(=O)[nH]1	none
CC(=O)Nc1n[nH]c(S(=O)(=O)Cc2ccc(Cl)cc2Cl)n1	none
CC(C)OC(=O)NCN1C(=O)C2C3C=CC(C3)C2C1=O (stereo not drawn)	none
N#Cc1c(NC(=O)c2cccnc2)sc2c1CCC2	none
COc1ccc(N=C2S/C(=C\c3cccs3)C(=O)N2CC(C)C)cc1	none
C/C(=N/NC(=O)CCC(=O)Nc1cccc(Cl)c1)c1ccc(C)cc1	none
CNC(=O)CSCc1c(F)cccc1Cl	none
COc1ccc[nH]c1=O	INS promoter act 154
COC(=O)C1=C(C)NC(=O)NC1c1ccc(-c2ccc(F)cc2)o1 (stereo not drawn)	none
Brc1ccc(CSc2nnc3ccccn23)cc1	none
